For test [1], the species on record is Mus musculus. Nature of the test: Neuroprotective activity against kainate-induced cell death in mouse primary motor neurons by cell counting method. The format is functional.
Test [2] is filed under the species Mus musculus. In words: Neuroprotective activity against kainate-induced cell death in mouse primary motor neurons by caspase activation method. Type of test: functional.
The test system of test [3] is Cortical neurone. Nature of the test: Neuroprotective activity against kainate-induced cell death in mouse primary cortical neurons by MTT assay. Type of test: functional, cell-based. A general note: Formazan colour is commonly taken as a measure of viable cells.
For test [4], the system named is Cortical neurone. In words: Neuroprotective activity against kainate-induced cell death in mouse primary cortical neurons by caspase activation method. Type of test: functional, cell-based.
Test [5] is filed under the species Mus musculus. Nature of the test: Neuroprotective activity against kainate-induced cell death in mouse primary motor neurons by MTT assay. Type of test: functional.
The subject of test [6] is Cortical neurone. Nature of the test: Neuroprotective activity against kainate-induced cell damage in mouse primary cortical neurons assessed as reversal of kainate-induced reduction in calcium flux by fura-2-AM dye based fluorescence assay. The format is functional. An outline of the steps: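 Mouse primary cortical neurons loaded with fura-2AM for 45 min, washed, then depolarized with 10 mM KCl to drive Ca2+ entry through voltage-gated calcium channels. Flux read on a plate-based system.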
On the technique in general: Calcium assays in cells follow changes in intracellular calcium, usually with a dye or a luminescent sensor.

For test [7], the system named is Cortical neurone. Nature of the test: Neuroprotective activity against kainate-induced cell damage in mouse primary cortical neurons assessed as reduction in kainate-induced neurofilament loss by measuring increase in MAPK level at 1 uM pretreated followed by kainate challenge measured after 18 hrs by fluorescence assay. The format is functional, cell-based. The note with it: in the assay text read “MAP2” for “MAPK”. An outline of the steps:
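Mouse primary cortical neurons cultured as previously described; dendritic processes stained with anti-MAP2 antibody. Cell-profile perimeter measured by image analysis, each condition normalized to kainate-only.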

Test [8] has as its system Cortical neurone. Nature of the test: Neuroprotective activity against kainate-induced cell death in mouse primary cortical neurons by cell counting method. The format is functional, cell-based.

Activity calls are given as the source filed them. No rule for the calls is given here.

As to `N=c1sc2cc(OC(F)(F)F)ccc2n1CCn1cc(-c2cccc(Cl)c2)nn1`, the result in the test listed under Mus musculus [1], in the test filed under Mus musculus [2], in the test with Cortical neurone [3], in the test with Cortical neurone [4], in the test filed under Mus musculus [5] and with Cortical neurone [7] was inactive. In addition, the result in the test with Cortical neurone [8] was inactive. Further, the outcome in the test on Cortical neurone [6] was Active.

Regarding `N=c1sc2cc(OC(F)(F)F)ccc2n1CCn1cc(Cc2ccccc2)nn1`, the result in the test listed under Mus musculus [1], in the test filed under Mus musculus [2], in the test with Cortical neurone [3], in the test with Cortical neurone [4], in the test listed under Mus musculus [5] and with Cortical neurone [7] was inactive. Further, the result in the test on Cortical neurone [8] was inactive. The result in the test on Cortical neurone [6] was Active.

`N=c1sc2cc(OC(F)(F)F)ccc2n1CCn1cc(-c2ccc(C(F)(F)F)cc2)nn1`: the outcome in the test listed under Mus musculus [1], in the test filed under Mus musculus [2], in the test on Cortical neurone [3], in the test on Cortical neurone [4], in the test listed under Mus musculus [5] and in the test with Cortical neurone [7] was inactive. For the same molecule, the result in the test on Cortical neurone [8] was inactive. In addition, the result in the test on Cortical neurone [6] was Active.

Turning to `N=c1sc2cc(OC(F)(F)F)ccc2n1CCn1cc(-c2ccc([N+](=O)[O-])cc2)nn1`, the outcome in the test listed under Mus musculus [1], in the test filed under Mus musculus [2], in the test with Cortical neurone [3], in the test with Cortical neurone [4], in the test listed under Mus musculus [5] and with Cortical neurone [7] was inactive. For the same molecule, the outcome in the test with Cortical neurone [8] was inactive. Further, the outcome in the test with Cortical neurone [6] was Active.

`N=c1sc2cc(OC(F)(F)F)ccc2n1CCn1cc(-c2ccccc2Br)nn1`: the result in the test filed under Mus musculus [1], in the test listed under Mus musculus [2], in the test with Cortical neurone [3], in the test on Cortical neurone [4], in the test filed under Mus musculus [5] and with Cortical neurone [7] was inactive. Also, in the test with Cortical neurone [8], the result was inactive. For the same molecule, the result in the test on Cortical neurone [6] was Active.

For the molecule `N=c1sc2cc(OC(F)(F)F)ccc2n1CCn1cc(-c2ccccc2C(F)(F)F)nn1`, the result in the test listed under Mus musculus [1], in the test listed under Mus musculus [2], in the test on Cortical neurone [3], with Cortical neurone [4], in the test filed under Mus musculus [5] and with Cortical neurone [7] was inactive. Moreover, the outcome in the test with Cortical neurone [8] was inactive. Moreover, the result with Cortical neurone [6] was Active.

As for `Cn1cncc1-c1cn(CCn2c(=N)sc3cc(OC(F)(F)F)ccc32)nn1`, the outcome in the test filed under Mus musculus [1], in the test listed under Mus musculus [2], in the test with Cortical neurone [3], with Cortical neurone [4], in the test filed under Mus musculus [5] and in the test on Cortical neurone [7] was inactive. The result in the test with Cortical neurone [8] was inactive. The outcome with Cortical neurone [6] was Active.

On to `N=c1sc2cc(OC(F)(F)F)ccc2n1CCn1cc(-c2cccc3ccccc23)nn1`, for which the outcome in the test filed under Mus musculus [1], in the test listed under Mus musculus [2], with Cortical neurone [3], in the test on Cortical neurone [4], in the test filed under Mus musculus [5] and in the test with Cortical neurone [7] was inactive. In the test with Cortical neurone [8], the outcome was inactive. Further, the result in the test on Cortical neurone [6] was Active.

`N=c1sc2cc(OC(F)(F)F)ccc2n1CCn1cc(C2CCCC2)nn1`: the outcome in the test listed under Mus musculus [1], in the test filed under Mus musculus [2], in the test with Cortical neurone [3], in the test on Cortical neurone [4], in the test listed under Mus musculus [5] and with Cortical neurone [7] was inactive. The outcome in the test with Cortical neurone [8] was inactive. In addition, the result in the test with Cortical neurone [6] was Active.

Turning to `N=c1sc2cc(OC(F)(F)F)ccc2n1CCn1cc(-c2ccccc2F)nn1`, the outcome in the test listed under Mus musculus [1], in the test listed under Mus musculus [2], with Cortical neurone [3], with Cortical neurone [4], in the test listed under Mus musculus [5] and with Cortical neurone [7] was inactive. Moreover, the outcome in the test with Cortical neurone [8] was inactive. The outcome in the test with Cortical neurone [6] was Active.

On to `N=c1sc2cc(OC(F)(F)F)ccc2n1CCn1cc(C2CCCCC2)nn1`, for which the result in the test filed under Mus musculus [1], in the test filed under Mus musculus [2], in the test with Cortical neurone [3], in the test on Cortical neurone [4], in the test listed under Mus musculus [5] and with Cortical neurone [7] was inactive. Moreover, the outcome in the test with Cortical neurone [8] was inactive. Besides, the result in the test with Cortical neurone [6] was Active.

Take `N=c1sc2cc(OC(F)(F)F)ccc2n1CCn1cc(-c2ccc(N)cc2)nn1`: the outcome in the test filed under Mus musculus [1], in the test filed under Mus musculus [2], in the test on Cortical neurone [3], in the test with Cortical neurone [4], in the test filed under Mus musculus [5] and with Cortical neurone [7] was inactive. The result with Cortical neurone [8] was inactive. Moreover, in the test on Cortical neurone [6], the result was Active.

For the molecule `N=c1sc2cc(OC(F)(F)F)ccc2n1CCn1cc(-c2cc(F)cc(F)c2)nn1`, the result in the test filed under Mus musculus [1], in the test listed under Mus musculus [2], in the test on Cortical neurone [3], in the test with Cortical neurone [4], in the test listed under Mus musculus [5] and in the test with Cortical neurone [7] was inactive. In the test on Cortical neurone [8], the result was inactive. In addition, the result with Cortical neurone [6] was Active.

As to `CC(C)Cc1cn(CCn2c(=N)sc3cc(OC(F)(F)F)ccc32)nn1`, the result in the test filed under Mus musculus [1], in the test filed under Mus musculus [2], in the test on Cortical neurone [3], in the test on Cortical neurone [4], in the test filed under Mus musculus [5] and with Cortical neurone [7] was inactive. For the same molecule, the outcome in the test on Cortical neurone [8] was inactive. Further, the outcome in the test with Cortical neurone [6] was Active.

As to `N=c1sc2cc(OC(F)(F)F)ccc2n1CCn1cc(-c2ccc(F)cc2)nn1`, the result in the test listed under Mus musculus [1], in the test listed under Mus musculus [2], with Cortical neurone [3], in the test with Cortical neurone [4], in the test listed under Mus musculus [5] and in the test with Cortical neurone [7] was inactive. In addition, the outcome with Cortical neurone [8] was inactive. Besides, the result in the test with Cortical neurone [6] was Active.

On to `N=c1sc2cc(OC(F)(F)F)ccc2n1CCn1cc(-c2cccc(N)c2)nn1`, for which the result in the test filed under Mus musculus [1], in the test filed under Mus musculus [2], with Cortical neurone [3], in the test with Cortical neurone [4], in the test filed under Mus musculus [5] and in the test with Cortical neurone [7] was inactive. For the same molecule, the result with Cortical neurone [8] was inactive. In addition, the result with Cortical neurone [6] was Active.

As to `N=c1sc2cc(OC(F)(F)F)ccc2n1CCn1cc(-c2cc(F)c(F)c(F)c2)nn1`, the result in the test listed under Mus musculus [1], in the test filed under Mus musculus [2], in the test on Cortical neurone [3], in the test with Cortical neurone [4], in the test listed under Mus musculus [5] and with Cortical neurone [7] was inactive. Besides, in the test on Cortical neurone [8], the outcome was inactive. Moreover, the outcome with Cortical neurone [6] was Active.

With `CC(C)CCc1cn(CCn2c(=N)sc3cc(OC(F)(F)F)ccc32)nn1`, the result in the test listed under Mus musculus [1], in the test filed under Mus musculus [2], in the test on Cortical neurone [3], with Cortical neurone [4], in the test filed under Mus musculus [5] and in the test with Cortical neurone [7] was inactive. Further, in the test on Cortical neurone [8], the result was inactive. In addition, the outcome in the test with Cortical neurone [6] was Active.

`N=c1sc2cc(OC(F)(F)F)ccc2n1CCn1cc(-c2cccc(C(F)(F)F)c2)nn1`: the outcome in the test filed under Mus musculus [1], in the test listed under Mus musculus [2], in the test on Cortical neurone [3], with Cortical neurone [4], in the test listed under Mus musculus [5] and in the test on Cortical neurone [7] was inactive. The result in the test on Cortical neurone [8] was inactive. Moreover, the outcome in the test with Cortical neurone [6] was Active.

As for `CN(C)c1ccc(-c2cn(CCn3c(=N)sc4cc(OC(F)(F)F)ccc43)nn2)cc1`, the result in the test filed under Mus musculus [1], in the test listed under Mus musculus [2], in the test with Cortical neurone [3], in the test on Cortical neurone [4], in the test filed under Mus musculus [5] and in the test with Cortical neurone [7] was inactive. Also, in the test with Cortical neurone [8], the outcome was inactive. In addition, the result with Cortical neurone [6] was Active.

On to `N=c1sc2cc(OC(F)(F)F)ccc2n1CCn1cc(-c2ccc(F)c(F)c2)nn1`, for which the result in the test listed under Mus musculus [1], in the test filed under Mus musculus [2], in the test with Cortical neurone [3], with Cortical neurone [4], in the test filed under Mus musculus [5] and in the test on Cortical neurone [7] was inactive. For the same molecule, the outcome in the test on Cortical neurone [8] was inactive. Besides, the outcome in the test on Cortical neurone [6] was Active.

The values above are taken from ChEMBL document CHEMBL4145631, “Riluzole-Triazole Hybrids as Novel Chemical Probes for Neuroprotection in Amyotrophic Lateral Sclerosis” (ACS Med Chem Lett, 2018).
